Values after ≈ are worked out from the molar mass of the structure shown.
Experiments:
Staphylococcus aureus [1] = assay: Antimicrobial activity against Staphylococcus aureus ST22 11B086169 incubated for 20 hrs by microdilution method; assay type: functional; settings: ST22 11B086169, 20 h
Procedure, shortened: (§1)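 MIC determined by microdilution following Clinical & Laboratory Standards Institute (CLSI) guidelines, read in µg/mL, against a panel of hospital- and community-acquired MRSA strains.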

Staphylococcus aureus [2] = assay: microbe, parasite or virus in culture; settings: ATCC 29213, 20 h
[3] = Antimicrobial activity against Staphylococcus saprophyticus ATCC 15305 incubated for 20 hrs by microdilution method; assay type: functional, Staphylococcus saprophyticus subsp. saprophyticus; settings: ATCC 15305, 20 h
Procedure, shortened: (§2)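 Broth microdilution MIC testing done following CLSI guidelines.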

Enterococcus faecium = assay: Antimicrobial activity against Enterococcus faecium ATCC 19433 incubated for 20 hrs by microdilution method; assay type: functional; settings: ATCC 19433, 20 h; procedure, shortened: as §2
Staphylococcus aureus [4] = assay: Antimicrobial activity against CA-methicillin-resistant Staphylococcus aureus W46 ST59 incubated for 20 hrs by microdilution method; settings: W46 ST59, 20 h
Staphylococcus aureus [5] = assay: microbe, parasite or virus in culture; settings: ATCC 25923, 20 h
Streptococcus pyogenes = assay: Antimicrobial activity against Streptococcus pyogenes ATCC 19615 incubated for 20 hrs by microdilution method; assay type: functional; settings: ATCC 19615, 20 h; procedure, shortened: as §2
Acinetobacter baumannii = assay: Antimicrobial activity against Acinetobacter baumannii ATCC 19606 incubated for 20 hrs by microdilution method; assay type: functional; settings: ATCC 19606 = CIP 70.34 = JCM 6841, 20 h; procedure, shortened: as §2
[6] = Therapeutic index, ratio of CC50 for human A549 cells to 1/2 times MIC for Staphylococcus aureus ATCC 25923; assay type: toxicity; settings: read-out: TI
Staphylococcus aureus [7] = assay: Antimicrobial activity against Staphylococcus aureus HA W231 ST45 incubated for 20 hrs by microdilution method; assay type: functional; settings: HA W231 ST45, 20 h; procedure, shortened: as §1
Staphylococcus aureus [8] = assay: Antimicrobial activity against Staphylococcus aureus ATCC BAA43 incubated for 20 hrs by microdilution method; assay type: functional; settings: ATCC BAA43, 20 h; procedure, shortened: as §1
[9] = Therapeutic index, ratio of CC50 for human HaCaT cells to 1/2 times MIC for Staphylococcus aureus ATCC 25923; assay type: toxicity; settings: read-out: TI
Staphylococcus aureus [10] = assay: Antimicrobial activity against CA-methicillin-resistant Staphylococcus aureus W4 ST338 incubated for 20 hrs by microdilution method; assay type: functional; settings: W4 ST338, 20 h; procedure, shortened: as §1
[11] = test system: Staphylococcus epidermidis; assay: Antimicrobial activity against Staphylococcus epidermidis ATCC 12228 incubated for 20 hrs by microdilution method; assay type: functional; settings: ATCC 12228, 20 h; procedure, shortened: as §2
Staphylococcus aureus [12] = assay: Antimicrobial activity against Staphylococcus aureus ST239 incubated for 20 hrs by microdilution method; assay type: functional; settings: CN79, 20 h; procedure, shortened: as §1
[13] = Cytotoxicity against human A549 cells assessed as reduction in cell viability after 48 to 72 hrs by MTT assay; assay type: cell-based
Staphylococcus aureus [14] = assay: Antimicrobial activity against CA-methicillin-resistant Staphylococcus aureus W48 ST217 incubated for 20 hrs by microdilution method; settings: W48 ST217, 20 h
Staphylococcus aureus [15] = assay: Antimicrobial activity against Staphylococcus aureus ATCC BAA44 incubated for 20 hrs by microdilution method; assay type: functional; settings: ATCC BAA44, 20 h; procedure, shortened: as §1
Streptococcus agalactiae = assay: Antimicrobial activity against Streptococcus agalactiae ATCC 12386 incubated for 20 hrs by microdilution method; assay type: functional; settings: ATCC 12386, 20 h; procedure, shortened: as §2
[16] = Cytotoxicity against human HaCaT cells assessed as reduction in cell viability after 48 to 72 hrs by MTT assay; assay type: cell-based
Staphylococcus aureus [17] = assay: Antimicrobial activity against Staphylococcus aureus HA W235 ST5 incubated for 20 hrs by microdilution method; assay type: functional; settings: HA W235 ST5, 20 h; procedure, shortened: as §1
Pseudomonas aeruginosa = assay: Antimicrobial activity against Pseudomonas aeruginosa ATCC 27853 incubated for 20 hrs by microdilution method; assay type: functional; settings: ATCC 27853, 20 h; procedure, shortened: as §2
Streptococcus pneumoniae = assay: Antimicrobial activity against Streptococcus pneumoniae ATCC 49619 incubated for 20 hrs by microdilution method; assay type: functional; settings: ATCC 49619, 20 h; procedure, shortened: as §2
Staphylococcus aureus [18] = assay: Antimicrobial activity against CA-methicillin-resistant Staphylococcus aureus W45 ST59 incubated for 20 hrs by microdilution method; settings: W45 ST59, 20 h
Staphylococcus aureus [19] = assay: Antimicrobial activity against CA-methicillin-resistant Staphylococcus aureus W47 ST30 incubated for 20 hrs by microdilution method; assay type: functional; settings: W47 ST30, 20 h; procedure, shortened: as §1
[20] = test system: Enterococcus casseliflavus; assay: Antimicrobial activity against Enterococcus casseliflavus ATCC 25788 incubated for 20 hrs by microdilution method; assay type: functional; settings: ATCC 25788, 20 h; procedure, shortened: as §2
Bacillus subtilis = assay: Inhibition of N-terminal LgBiT-fused Bacillus subtilis NusB expressed in Escherichia coli BL21(DE3)pLysS interaction with C- terminal SmBiT-fused Bacillus subtilis NusE expressed in Escherichia coli BL21(DE3)pLysS at 100 uM preincubated for 10 mins followed by NusE addition and measured after 10 mins by nano-glo luciferase assay relative to control
Procedure, shortened: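 NusB and NusE were mixed 1:1 at 1 µM in PBS, with compound at 100 µM. The read-out was percent inhibition of the NusB-NusE interaction.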

[21] = microbe, parasite or virus in culture; settings: Enterobacter cloacae, ATCC 13047, 20 h
Staphylococcus aureus [22] = assay: Antimicrobial activity against Staphylococcus aureus USA300/ST8 incubated for 20 hrs by microdilution method; settings: USA300 ST8, 20 h

SMILES | MIC (Staphylococcus aureus [1]) | MIC (Staphylococcus aureus [2]) | MIC [3] | MIC (Enterococcus faecium) | MIC (Staphylococcus aureus [4]) | MIC (Staphylococcus aureus [5]) | MIC (Streptococcus pyogenes) | MIC (Acinetobacter baumannii) | selectivity ratio [6] | MIC (Staphylococcus aureus [7]) | MIC (Staphylococcus aureus [8]) | selectivity ratio [9] | CC50 [13] | MIC (Streptococcus agalactiae) | CC50 [16] | MIC (Pseudomonas aeruginosa) | MIC (Streptococcus pneumoniae) | MIC [20] | inhibition (Bacillus subtilis) | MIC [21] | also measured
C#Cc1cccc(NCc2cc([N+](=O)[O-])cc(Br)c2O)c1 | 4 µg/mL (≈ 11.5 µM) | 2 µg/mL (≈ 5.76 µM) | 16 µg/mL (≈ 46.1 µM) | 64 µg/mL (≈ 184 µM) | 4 µg/mL (≈ 11.5 µM) | 2 µg/mL (≈ 5.76 µM) | 32 µg/mL (≈ 92.2 µM) | 256 µg/mL (≈ 737 µM) | 27 | 2 µg/mL (≈ 5.76 µM) | 2 µg/mL (≈ 5.76 µM) | 25 | 79.1 µM | 32 µg/mL (≈ 92.2 µM) | 72.2 µM | > 256 µg/mL | 32 µg/mL (≈ 92.2 µM) | 64 µg/mL (≈ 184 µM) | 99.6% | > 256 µg/mL | MIC (Staphylococcus aureus [10]): 2 µg/mL (≈ 5.76 µM); MIC [11]: 4 µg/mL (≈ 11.5 µM); MIC (Staphylococcus aureus [12]): 4 µg/mL (≈ 11.5 µM); MIC (Staphylococcus aureus [14]): 2 µg/mL (≈ 5.76 µM); MIC (Staphylococcus aureus [15]): 16 µg/mL (≈ 46.1 µM); MIC (Staphylococcus aureus [17]): 2 µg/mL (≈ 5.76 µM); MIC (Staphylococcus aureus [18]): 2 µg/mL (≈ 5.76 µM); MIC (Staphylococcus aureus [19]): 2 µg/mL (≈ 5.76 µM); MIC (Staphylococcus aureus [22]): 4 µg/mL (≈ 11.5 µM)
O=[N+]([O-])c1ccc(O)c(/C=N/c2cccc(Cl)c2)c1 |  | 16 µg/mL (≈ 57.8 µM) |  | > 256 µg/mL |  | 2 µg/mL (≈ 7.23 µM) |  | 256 µg/mL (≈ 925 µM) | 76 |  |  | 69 | 274 µM |  | 250 µM | > 256 µg/mL | 64 µg/mL (≈ 231 µM) |  | 66.5% | > 256 µg/mL | 
CC(C)(C)c1ccc(NCc2cc([N+](=O)[O-])ccc2O)cc1 | 4 µg/mL (≈ 13.3 µM) | 4 µg/mL (≈ 13.3 µM) | 8 µg/mL (≈ 26.6 µM) | > 256 µg/mL | 4 µg/mL (≈ 13.3 µM) | 2 µg/mL (≈ 6.66 µM) | 16 µg/mL (≈ 53.3 µM) | > 256 µg/mL | 11 | 4 µg/mL (≈ 13.3 µM) | 4 µg/mL (≈ 13.3 µM) | 12 | 37.2 µM | 16 µg/mL (≈ 53.3 µM) | 38.9 µM | > 256 µg/mL | 4 to 8 µg/mL (≈ 13.3 to 26.6 µM) | 32 µg/mL (≈ 107 µM) | 10.8% | > 256 µg/mL | MIC (Staphylococcus aureus [10]): 4 µg/mL (≈ 13.3 µM); MIC [11]: 4 µg/mL (≈ 13.3 µM); MIC (Staphylococcus aureus [12]): 4 µg/mL (≈ 13.3 µM); MIC (Staphylococcus aureus [14]): 8 µg/mL (≈ 26.6 µM); MIC (Staphylococcus aureus [15]): 4 µg/mL (≈ 13.3 µM); MIC (Staphylococcus aureus [17]): 4 µg/mL (≈ 13.3 µM); MIC (Staphylococcus aureus [18]): 4 µg/mL (≈ 13.3 µM); MIC (Staphylococcus aureus [19]): 4 µg/mL (≈ 13.3 µM); MIC (Staphylococcus aureus [22]): 4 µg/mL (≈ 13.3 µM)
CC(C)(C)c1cccc(NCc2cc([N+](=O)[O-])ccc2O)c1 | 8 µg/mL (≈ 26.6 µM) | 4 µg/mL (≈ 13.3 µM) | 1 µg/mL (≈ 3.33 µM) | 32 µg/mL (≈ 107 µM) | 8 µg/mL (≈ 26.6 µM) | 2 µg/mL (≈ 6.66 µM) | 16 µg/mL (≈ 53.3 µM) | > 256 µg/mL | 6 | 8 µg/mL (≈ 26.6 µM) | 2 µg/mL (≈ 6.66 µM) | 6 | 18.3 µM | 16 µg/mL (≈ 53.3 µM) | 20.2 µM | > 256 µg/mL | 8 µg/mL (≈ 26.6 µM) | 32 µg/mL (≈ 107 µM) | 39.5% | > 256 µg/mL | MIC (Staphylococcus aureus [10]): 4 µg/mL (≈ 13.3 µM); MIC [11]: 16 µg/mL (≈ 53.3 µM); MIC (Staphylococcus aureus [12]): 8 µg/mL (≈ 26.6 µM); MIC (Staphylococcus aureus [14]): 4 µg/mL (≈ 13.3 µM); MIC (Staphylococcus aureus [15]): 8 µg/mL (≈ 26.6 µM); MIC (Staphylococcus aureus [17]): 4 µg/mL (≈ 13.3 µM); MIC (Staphylococcus aureus [18]): 8 µg/mL (≈ 26.6 µM); MIC (Staphylococcus aureus [19]): 4 µg/mL (≈ 13.3 µM); MIC (Staphylococcus aureus [22]): 8 µg/mL (≈ 26.6 µM)
CN[C@H](CC(C)C)C(=O)N[C@H]1C(=O)N[C@@H](CC(N)=O)C(=O)N[C@H]2C(=O)N[C@H]3C(=O)N[C@H](C(=O)N[C@H](C(=O)O)c4cc(O)cc(O)c4-c4cc3ccc4O)[C@H](O)c3ccc(c(Cl)c3)Oc3cc2cc(c3O[C@@H]2O[C@H](CO)[C@@H](O)[C@H](O)[C@H]2O[C@H]2C[C@](C)(N)[C@H](O)[C@H](C)O2)Oc2ccc(cc2Cl)[C@H]1O [VANCOMYCIN] |  |  | 1 µg/mL (≈ 0.69 µM) |  |  | 1 to 2 µg/mL (≈ 0.69 to 1.38 µM) |  | > 256 µg/mL |  |  |  |  |  | 0.5 µg/mL (≈ 0.345 µM) |  | > 256 µg/mL | 0.5 µg/mL (≈ 0.345 µM) | 4 µg/mL (≈ 2.76 µM) |  | > 256 µg/mL | 
O=[N+]([O-])c1ccc(O)c(/C=N/c2ccccc2Cl)c1 |  | 16 µg/mL (≈ 57.8 µM) |  | > 256 µg/mL |  | 2 µg/mL (≈ 7.23 µM) |  | 256 µg/mL (≈ 925 µM) | 119 |  |  | 96 | 432 µM |  | 347 µM | > 256 µg/mL | 64 µg/mL (≈ 231 µM) |  | 45.7% | > 256 µg/mL | 

Reference: ChEMBL document CHEMBL4364256, “Design, synthesis and biological evaluation of antimicrobial diarylimine and -amine compounds targeting the interaction between the bacterial NusB and NusE proteins” (Eur J Med Chem, 2019)
